Source: paper PMC4033650 (ACS Chemical Biology, 2014)
Read-outs that look alike come from different tables or passages of the source. Positions of bridges follow the written chain, without caps; N, C: chain ends. Non-standard residues stand in square brackets, D forms with d. Residues, ends and D or L forms follow the SMILES beside them. *: point of attachment. Gly(octyl) = CCCCCCCC[C@H](N)C(=O)O; Octanoyl = CCCCCCCC(=O)*; Dab = NCC[C@H](N)C(=O)O

What was measured:
[1] = Plasma protein binding by equilibrium dialysis; assay type: in vitro ADME; conditions: pooled healthy human plasma
[2] = tested on: polymyxin-resistant clinical isolates of P. aeruginosa, A. baumannii, and K. pneumoniae; test: MIC screen against polymyxin-resistant Gram-negative clinical isolates; assay type: cell-based; conditions: for MICs: polymyxin-resistant clinical isolates of P. aeruginosa, A. baumannii, K. pneumoniae
Method in brief: (§1)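 Broth microdilution in cation-adjusted Mueller–Hinton broth. […] Plates were incubated 18–20 h at 37 °C. MIC was taken as the lowest concentration inhibiting visible growth.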

[3] = tested on: panel of ATCC and clinical isolates; test: MIC in the presence of Mg2+; assay type: cell-based; conditions: addition of 16 mM of Mg2+; data not shown
Method in brief: as §1

[4] = Nephrotoxicity in mice, kidney histopathology; assay type: in vivo, mouse; conditions: subcutaneous, accumulated dose 105 mg/kg
Method in brief: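 Mice (three groups, n = 3) received subcutaneous injections over 3–4 days to an accumulated 105 mg/kg of test compound or polymyxin B sulfate, with a saline control. Kidneys were formalin-fixed (10%) and sectioned through cortex, medulla and papilla, then stained and graded: grade 1 (mild tubular damage) = 1, grade 2 (severe, necrosis) = 4, grade 3 (cortical necrosis/infarction) = 10.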

human red blood cells = test: Hemolysis of human red blood cells; assay type: cell-based; conditions: concentrations up to 32 mg/L
[5] = rats ref 23; cited from earlier work
[6] = tested on: polymyxin-resistant clinical P. aeruginosa isolate; test: Static time-kill, polymyxin-resistant P. aeruginosa isolate; assay type: cell-based, Pseudomonas aeruginosa; conditions: 32 mg/L
[7] = tested on: polymyxin-resistant clinical isolate of P. aeruginosa; test: Neutropenic mouse lung infection model; assay type: in vivo; conditions: 24 h after single-dose treatment (40 mg/kg); inoculum 5.42 ± 0.54 log CFU/lung
Method in brief: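 The model used neutropenic mice with lung infection, following the group's earlier protocol. One polymyxin-susceptible and one polymyxin-resistant P. aeruginosa strain were used. Lung bacterial burden was counted at 0 and 24 h after treatment.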

[8] = tested on: polymyxin-susceptible P. aeruginosa ATCC 27853; test: MIC by broth microdilution, P. aeruginosa ATCC 27853; assay type: cell-based, Pseudomonas aeruginosa
Method in brief: (§2)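 Broth microdilution was run in cation-adjusted Mueller–Hinton broth in polypropylene plates. The inoculum was about 10^6 cfu/mL, mixed 1:1 with broth containing test compound (0 to 128 mg/L). Plates were incubated 18–20 h at 37 °C. MIC was the lowest concentration with no visible growth.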

[9] = tested on: polymyxin-resistant clinical P. aeruginosa isolate; test: MIC by broth microdilution, polymyxin-resistant P. aeruginosa isolate; assay type: cell-based, Pseudomonas aeruginosa
Method in brief: as §2

[10] = Tolerability after bolus dose in mice; assay type: in vivo, mouse; conditions: subcutaneous bolus, 40 mg/kg
purified LPS = test: Dansyl-polymyxin LPS displacement binding assay
Method in brief: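 LPS was purified from bacteria, and its molar concentration was set by the purpald Kdo assay. Test compound binding to LPS was read as displacement of a synthetic dansyl-polymyxin probe, using the group's published protocol.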

[11] = Pharmacokinetics after single-dose intravenous administration in rats; conditions: rat, in vivo
[12] = Tolerability after bolus dose in rats; assay type: in vivo, rat; conditions: intravenous bolus, 0.75 mg/kg

Row | Compound | plasma protein binding (bound) [1] [%] | MICs [2] [mg/L] | increase in MICs on addition of Mg2+ [3] [fold] | histological grade of kidney lesions [4] | hemolysis of human red blood cells (human red blood cells) | half-life [5] [h] | total clearance [5] [mL/min/kg] | volume of distribution [5] [L/kg] | bacterial killing in time-kill [6] | bacterial burden in the lungs [7] [log CFU/lung] | MIC [8] [µg/mL] | MIC [9] [µg/mL] | adverse effects [10] | higher LPS binding affinity compared to PMB and colistin (purified LPS) | Vd [11] [L/kg] | clearance [11] [mL/min/kg] | half-life [11] [h] | adverse effects [12] | antimicrobial activity ([2]; panel of polymyxin-resistant Gram-negative clinical isolates)
1 | Polymyxin B [PMB] | ~51 | > 128 | 16 | grade 1 | no detectable hemolysis |  |  |  |  |  |  |  |  |  |  |  |  |  | 
2 | colistin |  | > 128 |  |  | no detectable hemolysis | 1.24 | 5.2 | 0.496 | no killing was observed | 6.71 ± 0.46 | 1 | > 128 |  |  |  |  |  |  | 
3 | CCCCCCCC[C@@H]1NC(=O)[C@@H](Cc2ccccc2)NC(=O)[C@H](CCN)NC(=O)[C@@H](NC(=O)[C@H](CCN)NC(=O)[C@@H](NC(=O)[C@H](CCN)NC(=O)CCCCCCC)[C@@H](C)O)CCNC(=O)[C@H]([C@@H](C)O)NC(=O)[C@H](CCN)NC(=O)[C@H](CCN)NC1=O [FADDI-002] (Octanoyl-[Dab]T[Dab][Dab][Dab][dF][Gly(octyl)][Dab][Dab]T; lactam 4-C) |  |  | ≤ 2 |  |  |  |  |  |  | 4.75 ± 0.80 |  |  | no adverse effects were observed | up to 27.1 fold | 0.195 to 0.313 | 0.66 to 1.3 | 2.77 to 3.4 | no adverse effects were observed | potent antimicrobial activity
